Screening results (PubChem BioAssay)
UPR XBP1 act: activators of adaptive arm of unfolded protein response (XBP1); AID 463104; activation, % at 20 µM; CHO-XBP1 luciferase reporter, IRE1-XBP1 UPR activation, luminescence; percent of tunicamycin response, DMSO as zero; 330,000 tested, 0.33% active;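 active = versus positive control, 20 µM dose yields 30% or more activation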;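 also: 100% = tunicamycin at 10 µg/mL and 0% = DMSO only wells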
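Assay system: CHO-XBP1 luciferase reporter cells; Schedule: 6 h treatment, 37 °C; Detection: glow luminescence from Steady-Glo reagent; Benchmarks: high control tunicamycin 10 µg/mL final, low control DMSO vehicle only.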
tim10-1 inh: tim10-1 yeast growth inhibition; S. cerevisiae tim10-1 ts strain growth, BacTiter-Glo, 24 h; inhibition, % at 20 µM; 330,000 tested, 2.2% active; AID 463190;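 active = inhibition of at least 40%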;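 also: mutant grown at 25 °C; 0% = DMSO wells with yeast and 100% = wells holding no yeast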
UPR CHOP act: activators of apoptotic arm of unfolded protein response (CHOP). CHO-CHOP luciferase reporter, UPR activation, luminescence; percent of tunicamycin response over DMSO baseline. activation, % at 10 µM. 330,000 tested, 0.34% active;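 active = at 10 µM dose, activation of 40% or more, normalized to positive control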;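 also: 100% = tunicamycin at 10 µg/mL and 0% = DMSO alone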
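Assay system: CHO cells with stable CHOP pathway luciferase reporter; Buffer or medium: F12 plus 10% serum; Times: 16-18 h cell attachment, then 6 h compound exposure, 37 °C; Signal: luciferase luminescence; Read-out basis: percent activation relative to tunicamycin control; Control set: tunicamycin high control, DMSO low control.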
tim23-1 inh: tim23-1 yeast growth inhibition; S. cerevisiae tim23-1 growth, BacTiter-Glo luminescence, 24 h; inhibition, % at 20 µM; 330,000 tested, 1.3% active;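 active = growth inhibition of the mutant yeast at or above 50%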;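 also: temperature-sensitive mutant grown at 25 °C; plate controls were DMSO-treated mutant yeast for no effect and medium wells lacking yeast for full effect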
TIM10 inh: growth inhibitors of TIM10 yeast strain | S. cerevisiae TIM10 strain growth, BacTiter-Glo luminescence, 24 h | 330,000 tested, 1.4% active | inhibition, % at 10 µM | AID 463195;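 active = inhibition of 40% or more at the single tested concentration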;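 also: wild-type TIM10 isogenic control strain grown at permissive 25 °C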
TIM10 conf: TIM10 yeast growth inhibition, confirmed | shares compounds with TIM10 inh | S. cerevisiae tim10 strain growth, BacTiter-Glo luminescence, 24 h | inhibition, % at 10 µM | 4,600 tested, 63% active;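 active = inhibition of yeast growth at or above a set limit in either of two replicates at 10 µM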;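 also: this counterscreen used the strain with wild-type TIM10; 0% = yeast with DMSO and 100% = medium wells lacking yeast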
* = called active by the depositor; nt = not tested or not shown. Sampled rows, rich in hits. Any-hit rate of the full collection: about 3.9%.

SMILES	UPR XBP1 act	tim10-1 inh	UPR CHOP act	tim23-1 inh	TIM10 inh	TIM10 conf
O=C(Nc1ccc(Cc2ccncc2)cc1)c1cccs1	0	-1	2	34	41*	-5
CC1CCCC(C)N1C(=O)Cn1nnc(-c2ccc([N+](=O)[O-])cc2)n1 (centres undefined)	-4	2	0	12	-4	nt
CNc1nnc(-c2cc3cc(Cl)ccc3oc2=O)s1	3	18	7	23	46*	33*
COc1ccc(CNC(=O)CN2C(=O)COc3ccc(S(=O)(=O)N4CCC(C)CC4)cc32)cc1	-2	3	-1	-4	5	nt
Oc1[nH]c2ccccc2c1N=Nc1ccc(C(F)(F)F)cn1	-3	26	5	25	53*	29
Cc1ccc(OCC(=O)N/N=C\c2cccn2C)c([N+](=O)[O-])c1	0	3	4	8	-1	nt
COc1ccc(N(C(=O)c2ccco2)S(=O)(=O)c2ccc(F)cc2)cc1	-1	38	0	-1	42*	17
CC(=N/O)/C(C)=N\NC(=O)c1ccccn1	1	-6	2	4	7	nt
Nc1cccc2cc(-c3ccccc3)oc12	5	6	7	24	0	nt
CC(C)CCNC(=O)c1sc2ccc(S(=O)(=O)N3CCCCC3)cc2c1N	4	29	0	38	41*	38*
CC(=O)c1sc(NC(=O)C2CCCN2S(=O)(=O)c2ccccc2F)nc1C (centres undefined)	1	-4	2	9	-6	nt
Fc1ccccc1NC(=S)NCCc1ccccc1	4	33	1	18	15	nt
CC(=O)NC/C(C)=N\Nc1ccc([N+](=O)[O-])cc1	4	31	1	5	49*	-33
COc1c(C)cc(C(=O)C2CCCN(C(=O)c3cc(C4CC4)[nH]n3)C2)cc1C (centres undefined)	-1	14	0	18	18	nt
Cn1c(SCc2cccc(C#N)c2)nc2ccccc2c1=O	-2	13	1	32	-38	nt
COC(=O)[C@@H]1CCCN1C(=O)CCc1nnc(CCc2c[nH]c3ccccc23)o1	-2	-5	-2	-7	6	nt
Cn1c(=O)n(C)c2cc(/C=C(/C#N)C(=O)NCc3ccco3)ccc21	1	34	1	21	43*	37*
CCOC(=O)C1CCN(C(=O)c2ccc3c(c2)NC(=O)/C(=C\c2ccc(C)cc2)S3)CC1	-6	21	0	47	41*	-4
O=[N+]([O-])C(=C1Nc2ccccc2N1)/C(Cl)=C(/Cl)Br	3	26	3	37	57*	41*
CCN(CC)Cc1ccc(NC(=O)c2sc3cc(Cl)ccc3c2Cl)cc1	5	18	3	19	44*	40*
CCn1cc([N+](=O)[O-])c(C(=O)N2N=C3/C(=C/c4cccs4)CCCC3C2c2cccs2)n1 (centres undefined)	2	33	1	27	41*	9
CCn1ncc(Br)c1C(=O)Nc1ccc(C(=O)OC(C)C)cc1	-1	18	-1	5	44*	10
CC(=O)Oc1ccc2c(=O)oc(-c3ccccc3)nc2c1	5	35	3	30	17	nt
NC(=O)N/N=C/c1c(O)ccc2oc3c(c12)CCCC3	-3	12	-4	2	19	nt
COc1ccc(/C=N/NC(=O)c2ccoc2C)cc1COc1ccc(Cl)cc1	4	37	0	25	51*	5
SMILES	UPR XBP1 act	tim10-1 inh	UPR CHOP act	tim23-1 inh	TIM10 inh	TIM10 conf
Cc1ccc2cc3cc(C(=O)NCCCN4CC(C)CC(C)C4)oc3nc2c1 (centres undefined)	0	25	2	26	61*	27
CSc1cccc(NC(=O)c2cc(S(=O)(=O)N3CCc4ccccc43)cn2C)c1	-2	14	1	24	10	nt
O=C1c2cccc(OCC(=O)N3CCCc4ccccc43)c2CCN1Cc1ccc(F)cc1	-1	34	4	43	43*	-50
O=S(=O)(/N=C(/Nc1cccc2ccccc12)c1ccccc1)c1cccs1	2	24	-4	30	43*	23
CCC(C(=O)Nc1cccc(C(F)(F)F)c1)c1ccccc1 (centres undefined)	-9	39	-3	29	40*	47*
Cn1c(=O)c2c(SCC(=O)N3CCOCC3)nc(-c3ccccc3Cl)nc2n(C)c1=O	-3	15	1	16	3	nt
N#CC1(Nc2ccccc2)C(=O)Nc2ccccc21 (centres undefined)	-2	12	0	19	-7	nt
NC(=O)CC(NC(=O)c1cccc(Br)c1)c1ccc(NCC2CC2)c([N+](=O)[O-])c1 (centres undefined)	-5	-6	1	13	-6	nt
Cc1sc(NC(=O)c2cccs2)nc1-c1ccccc1	10	15	6	33	47*	28
O=C(COc1coc(CN2CCN(c3ccccc3)CC2)cc1=O)NC1CCCCC1	-1	0	0	4	8	nt
CCCCN1CC(=O)N2[C@H](c3ccc(Cl)cc3)[C@@H]3C(=O)N(CC)C(=O)[C@@H]3[C@]2(C)C1=O	1	-1	0	-10	53*	-7
CC(C)(O)C#Cc1ccc(C(=O)N2CCN(c3ccc(F)cc3)CC2)cc1	-5	4	-1	14	-3	nt
Cc1ccc(Cc2cnc(NC(=O)c3cccs3)s2)cc1	-1	35	5	49	54*	-15
O=C1CC(N2CCN(c3ccccn3)CC2)C(=O)N1CC(c1ccccc1)c1ccccc1 (centres undefined)	1	26	1	15	42*	31
COCC(C)n1c(SCC(=O)NC(=O)NC2CCCC2)nc2ccccc2c1=O (centres undefined)	0	19	0	38	13	nt
S=C(NCc1ccco1)Nc1ccc(Cl)c(Cl)c1	-3	34	1	45	46*	14
CC(=O)Nc1ccc(/C=C(\C#N)C(=O)NC2CCCCC2C)cc1 (centres undefined)	2	38	-1	47	68*	45*
COc1cccc(C(=O)NC2CC(C)(C)NC(C)(C)C2)c1OC	-3	-5	2	5	61*	12
O=C(CN1C(=O)NC2(CCCCCC2)C1=O)N1CCCCC1	1	-1	2	9	16	nt
O=C(Nc1ccnn1C1CCN(C(=O)CCc2ccc(F)cc2)CC1)C1CCOC1 (centres undefined)	-2	9	0	2	6	nt
COC(=O)c1ccc(CNC(=O)COC(=O)c2cc(Cl)ccc2O)cc1	3	0	2	15	4	nt
S=C(Nc1ccc(Cl)cc1)NC1CCCCC1	5	7	0	23	3	nt
COc1cccc(/C=N/n2cnc3cc(C)c(C)cc32)c1OC	7	35	1	27	42*	36*
